Calls of active or inactive are those of the source. No cut-off for these calls is given here.
Key:
[1] = target: T1, Vitamin D3 receptor (Homo sapiens) (UniProt P11473); assay: Transactivation of VDR in human […] cell assessed as cell differentiation at 10^-7 to 10^-5 M measured after 4 days by NBT dye-based assay
T1 sequence (whole entry): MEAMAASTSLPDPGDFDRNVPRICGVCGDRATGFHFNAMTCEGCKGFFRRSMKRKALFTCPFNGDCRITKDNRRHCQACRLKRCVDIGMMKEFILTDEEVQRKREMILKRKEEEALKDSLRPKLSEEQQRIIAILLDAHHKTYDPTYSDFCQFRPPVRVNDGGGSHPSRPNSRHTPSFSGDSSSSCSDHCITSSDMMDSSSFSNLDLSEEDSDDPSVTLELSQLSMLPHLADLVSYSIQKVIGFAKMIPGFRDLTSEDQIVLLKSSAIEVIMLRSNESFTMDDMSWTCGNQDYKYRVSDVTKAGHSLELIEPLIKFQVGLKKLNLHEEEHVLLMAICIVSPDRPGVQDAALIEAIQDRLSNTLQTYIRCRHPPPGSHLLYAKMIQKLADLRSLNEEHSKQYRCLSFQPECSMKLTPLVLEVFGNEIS
Procedure, shortened: (§1)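 HL-60 cells grown in RPMI-1640 with 5% FBS, diluted to 8.0 × 10^4 cells/mL. Compound added from ethanol solution; ethanol-only control; 1α,25(OH)2D3 run alongside each time. Incubated 4 days at 37 °C, 5% CO2. Cells then exposed 20 min at 37 °C to 0.2% NBT with TPA (200 ng/mL) in PBS. Formazan-positive percentage scored in at least 200 cells.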

[2] = target: T1, Vitamin D3 receptor (Homo sapiens); assay: Transactivation of human VDR expressed in COS-7 cells transfected with mouse osteopontin VDRE at >1 uM measured after 24 hrs by luciferase based reporter gene assay; assay type: cell-based
Procedure, shortened: (§2)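 COS-7 cells in DMEM with 5% FCS, lipofected at 24 h with SPPx3-TK-LUC (three mouse osteopontin VDRE copies), pCMX-hVDR and pRL-CMV. After 4 h, switched to DMEM with 1% FCS. Next day, compound, 1α,25(OH)2D3 or ethanol vehicle added for 24 h. Lysate luciferase normalized to sea pansy internal control; triplicate.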

[3] = target: T1, Vitamin D3 receptor (Homo sapiens); assay: Transactivation of human VDR expressed in COS-7 cells transfected with mouse […] for 24 hrs by luciferase based reporter gene assay; assay type: cell-based; procedure, shortened: as §2
[4] = target: T2, Vitamin D3 receptor (Bos taurus) (UniProt Q28037); assay: Displacement of [3H]1alpha,25(OH)2D3 from bovine thymus VDR incubated for 19 hrs by radioactivity based competitive binding assay
T2 sequence (whole entry): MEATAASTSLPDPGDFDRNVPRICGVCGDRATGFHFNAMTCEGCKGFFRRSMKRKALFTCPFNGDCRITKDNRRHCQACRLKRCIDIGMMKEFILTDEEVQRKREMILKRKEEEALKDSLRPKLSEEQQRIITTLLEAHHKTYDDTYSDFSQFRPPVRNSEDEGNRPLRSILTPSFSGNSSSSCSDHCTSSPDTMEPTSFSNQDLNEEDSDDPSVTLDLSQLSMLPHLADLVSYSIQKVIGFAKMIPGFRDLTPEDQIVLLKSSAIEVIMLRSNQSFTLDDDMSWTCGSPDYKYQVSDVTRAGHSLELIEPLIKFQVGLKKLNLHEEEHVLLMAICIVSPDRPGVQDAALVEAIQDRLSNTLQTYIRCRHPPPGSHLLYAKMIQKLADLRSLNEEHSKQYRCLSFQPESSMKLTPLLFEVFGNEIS
Procedure, shortened: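 Bovine thymus VDR in 0.05 M phosphate buffer (pH 7.4) with 0.3 M KCl and 5 mM DTT. Incubated 19 h at 4 °C with 0.072 nM [3H]1α,25(OH)2D3 plus graded amounts of analog or vehicle. Bound and free ligand separated on dextran-coated charcoal (20 min, 4 °C), then centrifuged at 1000g. Supernatant radioactivity counted; run in duplicate.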

[5] = target: T1, Vitamin D3 receptor (Homo sapiens); assay: Transactivation of VDR in human […] cell assessed as cell differentiation at 10^-5 M measured after 4 days by NBT dye-based assay; procedure, shortened: as §1

SMILES	Activity [1]	Activity [3]	other results
C[C@H](CCC(=O)O)[C@H]1CC[C@H]2[C@@H]3CC[C@@H]4C[C@H](OS(C)(=O)=O)CC[C@]4(C)[C@H]3CC[C@]12C		Active	Activity [4]: Active
CC(=O)O[C@@H]1CC[C@@]2(C)[C@H](CC[C@@H]3[C@@H]2CC[C@]2(C)[C@@H]([C@H](C)CCC(=O)O)CC[C@@H]32)C1		Active	Activity [5]: Active
C[C@H](CCC(=O)O)[C@H]1CC[C@H]2[C@@H]3CC[C@@H]4C[C@H](NS(C)(=O)=O)CC[C@]4(C)[C@H]3CC[C@]12C	Active		

The next lines start with results.

Activity [1]	SMILES	Activity [3]	other results
inactive	C[C@H](CCC(=O)O)[C@H]1CC[C@H]2[C@@H]3CC[C@@H]4C[C@H](OC(=O)C(F)(F)F)CC[C@]4(C)[C@H]3CC[C@]12C		Activity [2]: Active
inactive	COC(=O)O[C@@H]1CC[C@@]2(C)[C@H](CC[C@@H]3[C@@H]2CC[C@]2(C)[C@@H]([C@H](C)CCC(=O)O)CC[C@@H]32)C1		
inactive	C[C@H](CCC(=O)O)[C@H]1CC[C@H]2[C@@H]3CC[C@@H]4C[C@H](OC(=O)c5ccccc5)CC[C@]4(C)[C@H]3CC[C@]12C		
